Data from ChEMBL document CHEMBL5303300, “EUbOPEN Chemogenomics Library - Multiplex” (2023).
Values joined by “and” are separate entries in the source; they are usually repeats but may differ in a detail not shown here. Equal values may be shown once.

Tested on: U2OS
Test: Multiplex assay against U2OS
Assay type: toxicity, cell-based
Conditions: human, number of replicates 2
In short: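 Tubulin, mitochondrial-mass and membrane-permeability phenotypes are per cents of healthy-nucleus cells. Cells were gated by CellPathfinder machine learning into Hoechst high-intensity objects or normal cells, normal cells into healthy, pyknosed or fragmented nuclei, and pyknosed cells into mitotic or apoptotic. Before that, live cells stained at seeding with Hoechst33342, BioTracker Green Microtubule Cytoskeleton Dye, MitoTracker Red and Annexin V Alexa Fluor 680 were imaged on a CQ1 microscope at 37°C and 5% CO2 after compound addition.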

[1] = 12 h, 10 µM, compound concentration 10 uM
[2] = 24 h, 10 µM, compound concentration 10 uM
[3] = 48 h, 10 µM, compound concentration 10 uM
[4] = 12 h, 1 µM, compound concentration 1 uM
[5] = 24 h, 1 µM, compound concentration 1 uM
[6] = 48 h, 1 µM, compound concentration 1 uM

SMILES: C[C@@H]1CC[C@@]2(OC1)O[C@H]1[C@@H](O)[C@H]3[C@@H]4CC[C@H]5C[C@@H](O[C@@H]6O[C@H](CO)[C@H](O[C@@H]7O[C@H](CO)C(O)[C@H](O[C@@H]8OC[C@@H](O)[C@H](O)[C@H]8O)[C@H]7O[C@@H]7O[C@H](CO)[C@H](O)[C@H](O[C@@H]8O[C@H](CO)[C@@H](O)[C@H](O)[C@H]8O)[C@H]7O)[C@H](O)[C@H]6O)[C@H](O)C[C@]5(C)[C@H]4CC[C@]3(C)[C@H]1[C@@H]2C (stereo partly specified) [DIGITONIN]
- Population Apoptotic (%) [1]: 65% [middle of 4 runs]
- Population Healthy Nuclei (%) [1]: 67% and 87% and 86% and 88%
- Population Hoechst High Intensity Objects (%) [1]: 0%
- Population Membrane Permeable-Phenotype (%) [1]: 0% and 7% and 1% and 3%
- Population Mitochondria Different-Phenotype (%) [1]: 0% and 3%
- Population Normal (%) [1]: 100%
- Population Pyknosed Nuclei (%) [1]: 5% and 3% and 9%
- Population Tubulin-Different-Phenotype (%) [1]: 72% and 92% and 85% and 94%
- Population Apoptotic (%) [2]: 58% [middle of 4 runs]
- Population Healthy Nuclei (%) [2]: 67% and 83% and 85% and 86%
- Population Hoechst High Intensity Objects (%) [2]: 0%
- Population Membrane Permeable-Phenotype (%) [2]: 0% and 2% and 1%
- Population Mitochondria Different-Phenotype (%) [2]: 0% and 2%
- Population Normal (%) [2]: 100%
- Population Pyknosed Nuclei (%) [2]: 13% and 12% and 9%
- Population Tubulin-Different-Phenotype (%) [2]: 65% and 97% and 90% and 96%
- Population Apoptotic (%) [3]: 70% and 100% and 62% and 51%
- Population Healthy Nuclei (%) [3]: 68% and 75% and 92% and 91%
- Population Hoechst High Intensity Objects (%) [3]: 1% and 0%
- Population Membrane Permeable-Phenotype (%) [3]: 3% and 1% and 0%
- Population Mitochondria Different-Phenotype (%) [3]: 5% and 1% and 0%
- Population Normal (%) [3]: 98% and 100% and 99%
- Population Pyknosed Nuclei (%) [3]: 13% and 7% and 6% and 5%
- Population Tubulin-Different-Phenotype (%) [3]: 84% and 100% and 92% and 97%

SMILES: CCCCOc1c(C(=O)c2c(F)cc(C)cc2F)c[nH]c2nncc1-2
- Population Apoptotic (%) [4]: 54% and 60%
- Population Healthy Nuclei (%) [4]: 52% and 86%
- Population Hoechst High Intensity Objects (%) [4]: 0%
- Population Membrane Permeable-Phenotype (%) [4]: 0% and 3%
- Population Mitochondria Different-Phenotype (%) [4]: 0% and 1%
- Population Mitotic Cells (%) [4]: 45% and 40%
- Population Normal (%) [4]: 100%
- Population Pyknosed Nuclei (%) [4]: 20% and 9%
- Population Tubulin-Different-Phenotype (%) [4]: 89% and 86%
- Population Apoptotic (%) [1]: 42% and 84%
- Population Fragmented Nuclei (%) [1]: 19% and 8%
- Population Healthy Nuclei (%) [1]: 29% and 79%
- Population Hoechst High Intensity Objects (%) [1]: 0%
- Population Membrane Permeable-Phenotype (%) [1]: 2% and 1%
- Population Mitochondria Different-Phenotype (%) [1]: 0%
- Population Normal (%) [1]: 100%
- Population Tubulin-Different-Phenotype (%) [1]: 73% and 91%
- Total Cell Count [1]: 143 and 207
- Population Apoptotic (%) [5]: 46% and 62%
- Population Fragmented Nuclei (%) [5]: 10% and 5%
- Population Healthy Nuclei (%) [5]: 52% and 82%
- Population Hoechst High Intensity Objects (%) [5]: 0%
- Population Membrane Permeable-Phenotype (%) [5]: 0% and 1%
- Population Mitochondria Different-Phenotype (%) [5]: 0%
- Population Mitotic Cells (%) [5]: 53% and 37%
- Population Normal (%) [5]: 100%
- Population Tubulin-Different-Phenotype (%) [5]: 76% and 79%
- Population Apoptotic (%) [2]: 41% and 66%
- Population Hoechst High Intensity Objects (%) [2]: 1% and 0%
- Population Membrane Permeable-Phenotype (%) [2]: 6% and 2%
- Population Mitochondria Different-Phenotype (%) [2]: 0%
- Population Mitotic Cells (%) [2]: 58% and 33%
- Population Normal (%) [2]: 98% and 100%
- Population Tubulin-Different-Phenotype (%) [2]: 81% and 86%
- Total Cell Count [2]: 187 and 205
- Population Apoptotic (%) [6]: 37% and 67%
- Population Fragmented Nuclei (%) [6]: 5% and 4%
- Population Healthy Nuclei (%) [6]: 71% and 88%
- Population Hoechst High Intensity Objects (%) [6]: 0%
- Population Membrane Permeable-Phenotype (%) [6]: 4% and 2%
- Population Mitochondria Different-Phenotype (%) [6]: 4% and 1%
- Population Mitotic Cells (%) [6]: 62% and 32%
- Population Normal (%) [6]: 100% and 99%
- Population Tubulin-Different-Phenotype (%) [6]: 77% and 74%
- Population Apoptotic (%) [3]: 35% and 75%
- Population Hoechst High Intensity Objects (%) [3]: 0%
- Population Membrane Permeable-Phenotype (%) [3]: 7% and 4%
- Population Mitochondria Different-Phenotype (%) [3]: 0%
- Population Mitotic Cells (%) [3]: 64% and 24%
- Population Normal (%) [3]: 100%
- Population Tubulin-Different-Phenotype (%) [3]: 73% and 77%
- Total Cell Count [3]: 291 and 241
